# How the values were obtained:
# [1] = biological target: Integrin alpha-IIb/beta-3 (Homo sapiens, UniProt P05106+P08514); test: Inhibition of FG binding to alpha IIb beta-3 integrin; format: protein-complex assay
# In short: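 Binding of fibrinogen to immobilized purified GP IIb-IIIa (αIIbβ3). IC50 was calculated by log-linear regression and is the mean of at least two independent experiments.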
# Homo sapiens [2] = species: Homo sapiens; test: Inhibition of platelet aggregation of human platelet rich plasma(h-PRP) induced by adenosine 5-diphosphate (ADP).(oral activity in mice); format: functional; conditions: read-out: ID50 (the source's name)
# In short: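 Mice got about 100 mg/kg orally, suspended in 10% gelatin (particle <1 µm); one mouse was killed at 1 h and one at 3 h for plasma. Serial dilutions of plasma (100 µL) were mixed with 300 µL human PRP and aggregated with 10 µM ADP (final). Dose divided by the IC50 dilution factor gave ID50; 1 h and 3 h values pooled, mean ± SEM.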
# Homo sapiens [3] = species: Homo sapiens; test: Inhibition of platelet aggregation in human platelet rich plasma(h-PRP) induced by adenosine 5-diphosphate (ADP); format: functional
# In short: (§1)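 ADP-induced aggregation of human platelet-rich plasma, measured in vitro. Plasma came from at least two donors. IC50 was read from the inhibition of aggregation.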
# Homo sapiens [4] = species: Homo sapiens; test: Compound was tested for inhibition of platelet aggregation of human platelet rich plasma(h-PRP) induced by adenosine 5-diphosphate (ADP); format: functional; in short: as §1
# Sequence of Integrin alpha-IIb/beta-3 (P05106 27-788 limits assumed): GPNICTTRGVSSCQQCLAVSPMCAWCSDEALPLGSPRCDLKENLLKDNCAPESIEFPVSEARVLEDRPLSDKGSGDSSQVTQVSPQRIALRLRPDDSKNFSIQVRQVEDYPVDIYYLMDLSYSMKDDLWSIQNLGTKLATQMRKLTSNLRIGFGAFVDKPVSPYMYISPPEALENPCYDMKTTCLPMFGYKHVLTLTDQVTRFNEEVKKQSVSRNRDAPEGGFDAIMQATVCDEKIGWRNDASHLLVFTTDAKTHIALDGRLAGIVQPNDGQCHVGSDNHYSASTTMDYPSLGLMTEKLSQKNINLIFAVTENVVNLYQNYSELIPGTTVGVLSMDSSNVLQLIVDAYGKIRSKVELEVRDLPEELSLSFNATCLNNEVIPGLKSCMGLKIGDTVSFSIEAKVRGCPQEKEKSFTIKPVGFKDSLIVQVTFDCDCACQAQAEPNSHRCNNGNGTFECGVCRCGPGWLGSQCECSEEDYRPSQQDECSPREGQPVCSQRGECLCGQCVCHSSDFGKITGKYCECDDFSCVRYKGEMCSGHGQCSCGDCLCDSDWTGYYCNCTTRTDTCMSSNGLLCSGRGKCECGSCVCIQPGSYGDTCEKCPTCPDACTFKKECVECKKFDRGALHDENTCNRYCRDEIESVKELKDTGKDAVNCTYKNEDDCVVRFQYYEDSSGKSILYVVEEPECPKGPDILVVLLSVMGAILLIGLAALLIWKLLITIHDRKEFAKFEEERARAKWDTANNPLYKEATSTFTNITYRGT
# Sequence of Integrin alpha-IIb/beta-3 (P08514 32-887 limits assumed): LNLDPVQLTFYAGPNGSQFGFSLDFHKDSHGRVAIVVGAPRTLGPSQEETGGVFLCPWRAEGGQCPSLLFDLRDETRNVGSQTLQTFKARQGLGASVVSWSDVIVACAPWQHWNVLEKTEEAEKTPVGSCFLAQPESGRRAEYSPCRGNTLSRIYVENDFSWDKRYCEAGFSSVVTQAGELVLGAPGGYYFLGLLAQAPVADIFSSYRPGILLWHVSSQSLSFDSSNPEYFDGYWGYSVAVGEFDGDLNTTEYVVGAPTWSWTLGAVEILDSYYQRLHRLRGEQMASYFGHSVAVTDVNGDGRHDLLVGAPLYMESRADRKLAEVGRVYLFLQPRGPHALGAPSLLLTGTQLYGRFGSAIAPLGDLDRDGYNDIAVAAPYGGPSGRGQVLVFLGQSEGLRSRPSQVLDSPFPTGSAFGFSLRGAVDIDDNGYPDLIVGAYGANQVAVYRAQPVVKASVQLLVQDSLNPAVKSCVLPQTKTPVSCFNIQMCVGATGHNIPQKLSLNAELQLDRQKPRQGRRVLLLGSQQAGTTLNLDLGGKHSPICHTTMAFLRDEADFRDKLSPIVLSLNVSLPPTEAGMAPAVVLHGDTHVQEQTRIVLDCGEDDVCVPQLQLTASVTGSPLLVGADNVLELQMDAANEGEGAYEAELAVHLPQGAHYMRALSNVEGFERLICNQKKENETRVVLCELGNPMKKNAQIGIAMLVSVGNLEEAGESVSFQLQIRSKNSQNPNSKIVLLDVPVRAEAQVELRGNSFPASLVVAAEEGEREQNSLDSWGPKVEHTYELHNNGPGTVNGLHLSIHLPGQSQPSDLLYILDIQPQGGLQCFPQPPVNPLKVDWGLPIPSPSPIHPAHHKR
# Sequence of Integrin alpha-IIb/beta-3 (P08514 891-1039 limits assumed): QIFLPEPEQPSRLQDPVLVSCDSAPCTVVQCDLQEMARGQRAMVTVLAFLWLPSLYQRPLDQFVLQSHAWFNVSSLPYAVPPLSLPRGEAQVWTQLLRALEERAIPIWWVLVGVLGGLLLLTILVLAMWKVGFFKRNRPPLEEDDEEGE
SMILES,IC50 [1] [nM],IC50 (Homo sapiens [3]) [nM],IC50 (Homo sapiens [4]) [nM],ED50 (Homo sapiens [2]) [mg/kg]
CCOC(=O)NC(=N)c1ccc(C(=O)N[C@@H](Cc2ccc(OC(C)=O)cc2)C(=O)N2CCC(OCC(=O)OC(C)C)CC2)cc1,> 10000,> 100000,–,0.9
CCOC(=O)NC(=N)c1ccc(C(=O)N[C@@H](Cc2ccc(O)cc2)C(=O)N2CCC(OCC(=O)O)CC2)cc1,90,1950,–,10.7
CC(C)OC(=O)OC(C)OC(=O)COC1CCN(C(=O)[C@H](C)NC(=O)c2ccc(C(=N)NO)cc2)CC1 (stereo not given in full),> 10000,> 60000,–,0.34
CCOC(=O)COC1CCN(C(=O)[C@H](Cc2ccc(O)cc2)NC(=O)c2ccc(C(N)=NC(=O)OCC)cc2)CC1,> 8000,39800,–,1.4
CCCCOC(=O)NC(=N)c1ccc(C(=O)N[C@@H](C)C(=O)N2CCC(OCC(=O)OCC)CC2)cc1,> 10000,> 100000,–,0.3
CCOC(=O)COC1CCN(C(=O)[C@H](Cc2ccc(O)cc2)NC(=O)c2ccc(C(=N)N)cc2)CC1,51,63,–,6.9
C[C@H](NC(=O)c1ccc(C(=N)NO)cc1)C(=O)N1CCC(OCC(=O)O)CC1,594,13800,–,5.1
CCOC(=O)COC1CCN(C(=O)[C@H](C)NC(=O)c2ccc(C(=N)N)cc2)CC1,163,500,–,1.8
N=C(N)c1ccc(C(=O)N[C@@H](Cc2ccc(O)cc2)C(=O)N2CCC(OCC(=O)O)CC2)cc1 [LAMIFIBAN],1.4,–,33,8.5
C[C@H](NC(=O)c1ccc(C(=N)N)cc1)C(=O)N1CCC(OCC(=O)O)CC1 [RO-44-3888],1.9,38,–,5.2

# Now from value to compound, other results behind:
IC50 [1] [nM],IC50 (Homo sapiens [3]) [nM],IC50 (Homo sapiens [4]) [nM],SMILES,ED50 (Homo sapiens [2]) [mg/kg]
900,345,–,CC(C)OC(=O)COc1ccc(C(=O)CN(C)C(=O)c2ccc(C(=N)N)cc2)cc1OCC(=O)OC(C)C,11
> 10000,> 100000,–,CCOC(=O)NC(=N)c1ccc(C(=O)N(C)CC(=O)c2ccc(OCC(=O)OC(C)C)c(OCC(=O)OC(C)C)c2)cc1,1.4
> 10000,> 100000,–,COC(=O)COc1ccc(C(=O)CN(C)C(=O)c2ccc(C(=N)NO)cc2)cc1OCC(=O)OC,0.7
0.4,51,–,CN(CC(=O)c1ccc(OCC(=O)O)c(OCC(=O)O)c1)C(=O)c1ccc(C(=N)N)cc1,11.2
> 10000,> 100000,–,CCOC(=O)COC1CCN(C(=O)[C@H](Cc2ccc(O)cc2)NC(=O)c2ccc(C(=N)NO)cc2)CC1,2.6

# Reference: ChEMBL document CHEMBL1129729, “Orally active fibrinogen receptor antagonists. 2. Amidoximes as prodrugs of amidines” (J Med Chem, 1996)
